Results published in ChEMBL document CHEMBL1147175, “Synthesis of dioxane-based antiviral agents and evaluation of their biological activities as inhibitors of Sindbis virus replication” (Bioorg Med Chem, 2007).
Activity calls are given as the source filed them. The calls are words filed in the database; no cut-off is given here.

Legend:
[1] = Cytotoxicity against BHK cells by XTT assay; assay type: cell-based, Mesocricetus auratus; details: hamster
Summary of the method: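 Uninfected BHK cells were treated with a range of compound concentrations. Viability was read with an XTT colorimetric kit, where mitochondrial dehydrogenases form a coloured product read at 450 nm.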

Sindbis virus [2] = assay: Antiviral activity against Sindbis virus replication in BHK cells after 12 hrs by luciferase assay; assay type: functional, organism-based
Summary of the method: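 BHK cells grown to confluency were infected with luciferase-reporter Sindbis virus (SIN-IRES-Luc) at MOI below 1. Medium containing compound below cytotoxic concentrations was then added, and cells were incubated 12 h at 37 °C. Luciferase was measured in cell extracts by luminometer. EC50 is the concentration giving a 50% reduction in virus production.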

[3] = Therapeutic index, ratio of EC50 for Sindbis virus to CC50 for BHK cells; assay type: cell-based; details: hamster, read-out: TI
Summary of the method: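 Therapeutic index was calculated as the […] (XTT viability of uninfected BHK cells).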

Sindbis virus [4] = assay: Antiviral activity against Sindbis virus replication in BHK cells at 10^-3 mM after 12 hrs by luciferase assay
Sindbis virus [5] = assay: Antiviral activity against Sindbis virus replication in BHK cells after 12 hrs by luciferase assay
[6] = in the assay text read “luciferase assay” for “XTT assay”

Row | Compound | CC50 [1] | EC50 (Sindbis virus [2]; [6]) | Activity (Sindbis virus [4]) | further results
1 | CN(C)CCCN1c2ccccc2Sc2ccc(Cl)cc21 [CHLORPROMAZINE] | 100 µM | 8.2 µM |  | 
2 | C(C[C@@H]1COCCO1)C[C@@H]1COCCO1 | > 1000 µM | 14 µM |  | selectivity ratio [3]: > 71
3 | C(C[C@H]1COCCO1)C[C@H]1COCCO1 | > 1000 µM |  | inactive | 
4 | OC(C[C@@H]1COCCO1)C[C@@H]1COCCO1 | > 1000 µM | 670 µM |  | 
5 | C1CSC(C[C@H]2COCCO2)(C[C@@H]2COCCO2)SC1 | > 1000 µM | 29 µM |  | 
6 | C1CSC(CC[C@@H]2COCCO2)(C[C@@H]2COCCO2)SC1 | > 1000 µM |  | inactive | 
7 | C(C[C@@H]1COCCO1)C[C@H]1COCCO1 (mixture of isomers) | > 1000 µM |  | inactive | 
8 | C1CSC(C[C@H]2COCCO2)SC1 | > 1000 µM | 1000 µM |  | 
9 | CON=C(C[C@@H]1COCCO1)C[C@@H]1COCCO1 | > 1000 µM |  | inactive | 
10 | ClCCOC[C@H]1CO1 | > 1000 µM | 1000 µM |  | 
11 | OC[C@H]1COCCO1 | > 5000 µM | 1500 µM |  | 
12 | OC[C@@H]1COCCO1 | > 1000 µM | 3.4 µM |  | selectivity ratio [3]: > 294
13 | ICC[C@@H]1COCCO1 | > 1000 µM | 250 µM |  | 
14 | C(CC[C@@H]1COCCO1)C[C@@H]1COCCO1 | > 1000 µM | 1500 µM |  | 
15 | ON=C(C[C@@H]1COCCO1)C[C@@H]1COCCO1 | > 1000 µM |  | inactive | 
16 | CC(O)[C@H]1COCCO1 (stereo not given in full) | 1000 µM | 99 µM |  | 
17 | O=C(C[C@@H]1COCCO1)C[C@@H]1COCCO1 | > 1000 µM |  | inactive | 
18 | O=CC[C@H]1COCCO1 | > 5000 µM |  |  | EC50 (Sindbis virus [2]): 460 µM
19 | OCC[C@@H]1COCCO1 | > 1000 µM | 1400 µM |  | 
20 | c1ccc(CCCC[C@@H]2COCCO2)cc1 | > 1000 µM |  | inactive | 
21 | COc1ccc(CCN(C)CCC[C@](C#N)(c2ccc(OC)c(OC)c2)C(C)C)cc1OC |  | 1300 µM |  | 
22 | OCC[C@H]1COCCO1 | > 1000 µM |  | inactive | 
23 | O=C(CCC[C@@H]1COCCO1)C[C@@H]1COCCO1 |  |  | inactive | 
24 | C1CSC(C[C@H]2COCCO2)(C[C@H]2COCCO2)SC1 | > 1000 µM |  | inactive | 
25 | C1CSC(CC[C@@H]2COCCO2)SC1 | > 1000 µM |  | inactive | 
26 | OCCC[C@@H]1COCCO1 | > 1000 µM |  | inactive | 
27 | OC(CC[C@@H]1COCCO1)C[C@@H]1COCCO1 (stereo not given in full) | > 1000 µM |  | inactive | 
28 | C(CC[C@@H]1COCCO1)CC[C@@H]1COCCO1 | > 1000 µM | 1500 µM |  | 
29 | O=C(CC[C@@H]1COCCO1)C[C@@H]1COCCO1 | > 1000 µM |  | inactive | 
30 | ClCCOC[C@@H]1CO1 | > 5000 µM |  |  | EC50 (Sindbis virus [5]): 1000 µM
